The values below come from ChEMBL document CHEMBL1135995, “Structure-activity relationships of methoctramine-related polyamines as muscular nicotinic receptor noncompetitive antagonists. 3. Effect of inserting the tetraamine backbone into a macrocyclic structure” (J Med Chem, 2002).

Experiment [1] deals with Acetylcholine receptor (Torpedo californica) (UniProt P02710+P02712+P02718+P02714). Nature of the experiment: Antagonist activity against Nicotinic acetylcholine receptor (nAChR) of isolated Torpedo. The format is functional. Summed up:
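Ethidium fluorescence displacement used nAChR-rich membranes from frozen Torpedo californica electric organ (1 µM receptor) with ethidium 7 µM and carbachol 1 mM in 50 mM NaPi, pH 7.4. Competing ligand was added stepwise, with excitation at 480 nm and emission read at 540-740 nm. Kapp was derived by a logarithmic formula (Herz et al.).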

The target of a further experiment is Acetylcholinesterase (Homo sapiens, UniProt P22303). Nature of the experiment: Inhibitory activity on Acetylcholinesterase (AChE) from human erythrocytes.
Chain of Acetylcholinesterase (P22303 whole entry): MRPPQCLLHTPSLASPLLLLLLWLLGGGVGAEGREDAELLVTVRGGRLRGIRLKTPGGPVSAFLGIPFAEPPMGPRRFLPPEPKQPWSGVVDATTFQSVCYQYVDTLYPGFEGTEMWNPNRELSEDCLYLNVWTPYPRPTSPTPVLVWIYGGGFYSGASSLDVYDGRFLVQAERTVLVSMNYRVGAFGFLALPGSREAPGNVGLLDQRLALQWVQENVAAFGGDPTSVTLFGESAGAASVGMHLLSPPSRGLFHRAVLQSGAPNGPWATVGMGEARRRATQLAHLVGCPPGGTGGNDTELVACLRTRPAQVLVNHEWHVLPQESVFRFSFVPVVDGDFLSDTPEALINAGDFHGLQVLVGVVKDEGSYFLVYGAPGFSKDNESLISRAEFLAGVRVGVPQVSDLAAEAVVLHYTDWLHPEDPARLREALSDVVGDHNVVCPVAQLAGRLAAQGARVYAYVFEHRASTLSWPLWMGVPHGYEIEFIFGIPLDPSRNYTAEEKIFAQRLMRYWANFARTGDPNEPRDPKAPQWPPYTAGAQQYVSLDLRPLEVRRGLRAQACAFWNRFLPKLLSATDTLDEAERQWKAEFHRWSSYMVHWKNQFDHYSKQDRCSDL
Experiment [2] can be described thus: Antagonist activity against Nicotinic acetylcholine receptor (nAChR) of isolated Frog rectus Abdominis Muscle. The experiment is classed as functional, tissue-based. Conditions: Amphibia.
Experiment [3] relates to Muscarinic acetylcholine receptor M2 (Cavia porcellus). Nature of the experiment: Antagonist activity against Muscarinic acetylcholine receptor M2 of isolated Guinea Pig Left artium.
Experiment [4] has as its target Muscarinic acetylcholine receptor M3 (Cavia porcellus) (UniProt Q8VH26). Nature of the experiment: Antagonist activity against Muscarinic acetylcholine receptor M3 of isolated Guinea Pig Longitudinal ileum. The experiment is classed as functional, tissue-based. In short, it runs like this: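 Guinea pig terminal ileum longitudinal muscle (2 cm segments) in PSS, with tension recorded isotonically. After ≥30 min equilibration, APE curves (0.01-0.5 µM) were run at 30 min intervals, the second serving as control. A new curve followed 60 min antagonist incubation, with the antagonist at a single 5 µM concentration in triplicate. EC50 was estimated graphically, with untreated parallel tissues as controls.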

The target in experiment [5] is T1, Acetylcholine receptor subunit delta (Torpedo californica) (UniProt P02718).
T1 sequence (whole entry): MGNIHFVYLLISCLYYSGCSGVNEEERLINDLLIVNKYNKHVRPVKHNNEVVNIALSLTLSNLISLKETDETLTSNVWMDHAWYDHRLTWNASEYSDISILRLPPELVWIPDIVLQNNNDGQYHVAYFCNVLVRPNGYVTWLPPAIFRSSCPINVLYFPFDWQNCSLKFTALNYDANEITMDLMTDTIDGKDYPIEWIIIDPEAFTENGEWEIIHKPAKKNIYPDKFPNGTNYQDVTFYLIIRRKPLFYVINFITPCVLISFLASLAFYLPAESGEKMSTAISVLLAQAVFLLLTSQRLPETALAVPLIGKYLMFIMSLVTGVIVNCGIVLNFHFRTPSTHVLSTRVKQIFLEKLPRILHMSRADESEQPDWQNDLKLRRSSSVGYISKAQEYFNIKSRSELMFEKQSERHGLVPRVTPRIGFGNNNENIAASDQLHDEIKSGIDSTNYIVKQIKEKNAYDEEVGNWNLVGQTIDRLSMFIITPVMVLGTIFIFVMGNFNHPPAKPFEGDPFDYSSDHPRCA
Conditions: fish.

Where only a bound is given, the exact number is not on record here.

Chain of Muscarinic acetylcholine receptor M3 (Cavia porcellus) (Q8VH26 1-587): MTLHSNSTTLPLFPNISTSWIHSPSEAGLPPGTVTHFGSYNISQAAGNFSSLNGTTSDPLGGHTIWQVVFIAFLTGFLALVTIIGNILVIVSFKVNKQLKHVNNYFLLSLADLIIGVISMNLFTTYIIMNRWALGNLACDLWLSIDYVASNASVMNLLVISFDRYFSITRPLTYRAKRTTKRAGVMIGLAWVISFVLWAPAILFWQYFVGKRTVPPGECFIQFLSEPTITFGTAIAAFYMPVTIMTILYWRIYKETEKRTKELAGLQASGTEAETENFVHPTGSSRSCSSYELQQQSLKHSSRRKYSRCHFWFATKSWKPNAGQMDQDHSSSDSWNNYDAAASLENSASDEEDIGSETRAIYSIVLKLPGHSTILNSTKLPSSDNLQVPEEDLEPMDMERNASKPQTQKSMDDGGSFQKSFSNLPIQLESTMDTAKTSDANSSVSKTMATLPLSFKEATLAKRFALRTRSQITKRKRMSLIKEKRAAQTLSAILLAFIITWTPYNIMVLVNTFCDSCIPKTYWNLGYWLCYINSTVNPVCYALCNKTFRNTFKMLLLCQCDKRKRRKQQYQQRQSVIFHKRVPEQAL

In the case of `COc1ccccc1CN(CCCCCCCCN(Cc1ccccc1OC)C(=O)CCCCCN)C(=O)CCCCCN`, the pKapp in experiment [1] is 6.46. Further, the results for the IC50 (against Acetylcholinesterase; in experiment [2]) were 33.1 µM and 158 nM, respectively.

As for `COc1ccccc1CN(C)CCCCCC(=O)N(C)CCCCCCCCN(C)C(=O)CCCCCN(C)Cc1ccccc1OC`, the pKapp in experiment [1] is 4.99. For the same molecule, the pKB in experiment [3] was 6.39; in experiment [4], 5.55.

Molecule `COc1ccccc1CN1CCCCCCCCN(Cc2ccccc2OC)C(=O)CCCCCNCc2ccc(cc2)-c2ccc(cc2)CNCCCCCC1=O` showed a pKapp in experiment [1] of 6.64. For the same molecule, the IC50 at Acetylcholinesterase was 3.39 µM; in experiment [2], 589 nM. The pKB in experiment [3] and in experiment [4] was less than 5 in each case.

Turning to `COc1ccccc1CN(CCCCCCN)CCCCCCCCN(CCCCCCN)Cc1ccccc1OC`, in experiment [5], the pKapp was 6.4. Also, the IC50 in experiment [2] was 331 nM.

With `COc1ccccc1CN1CCCCCCN(C)CCCCCCCCN(C)CCCCCCN(Cc2ccccc2OC)Cc2ccc(cc2)Cc2ccc(cc2)C1`, the pKapp in experiment [1] is 6.21. Also, the pKB in experiment [3] and in experiment [4] was less than 5 in each case. This molecule showed an IC50 in experiment [2] of 229 nM.

Molecule `COc1ccccc1CNCCCCCCNCCCCCCCCNCCCCCCNCc1ccccc1OC` [METHOCTRAMINE] registered a pKapp in experiment [1] of 6.21. In experiment [4], this molecule showed a negative logarithm of the KB (pKB) of 6.14. The same molecule gave an IC50 in experiment [2] of 1170 nM.

In turn, `COc1ccccc1CN1CCCCCCCCN(Cc2ccccc2OC)CCCCCCNCc2ccc(cc2)Cc2ccc(cc2)CNCCCCCC1` showed a pKapp in experiment [1] of 6.26. For the same molecule, the negative-log KB (pKB) in experiment [4] was less than 5. Moreover, the half-maximal inhibitory concentration (IC50) in experiment [2] is 191 nM.

With `COc1ccccc1CN1CCCCCCCCN(Cc2ccccc2OC)CCCCCCNCc2ccc(cc2)CNCCCCCC1`, the pKapp in experiment [5] was found to be 6.01. Also, it took 324 nM to reach half-maximal inhibition in experiment [2] (IC50).

Take `COc1ccccc1CN1CCCCCCN(C)CCCCCCCCN(C)CCCCCCN(Cc2ccccc2OC)Cc2ccc(cc2)-c2ccc(cc2)C1`: in experiment [1], the pKapp was found to be 6.35. 447 nM corresponded to half-maximal inhibition in experiment [2] (IC50).

Turning to `COc1ccccc1CNCCCCCCNCCCCCCCCCCCCNCCCCCCNCc1ccccc1OC`, the pKapp in experiment [1] was determined as 5.66. In addition, the pKB in experiment [3] turned out to be 7.35; in experiment [4], 5.98.

In turn, `COc1ccccc1CNCCCCCCNCc1ccc(-c2ccc(-c3ccc(CNCCCCCCNCc4ccccc4OC)cc3)cc2)cc1` displayed a pKapp in experiment [1] of 6.35. For the same molecule, the negative-log KB (pKB) in experiment [3] and in experiment [4] was less than 5 in each case. The same molecule gave a concentration for half-maximal inhibition (IC50) in experiment [2] of 501 nM.

With `COc1ccccc1CN1CCCCCCCCN(Cc2ccccc2OC)CCCCCCNCc2ccc(cc2)-c2ccc(cc2)CNCCCCCC1`, the pKapp in experiment [5] is 5.48. The molecule also showed a concentration for half-maximal inhibition (IC50) in experiment [2] of 1200 nM.

For the molecule `COc1ccccc1CN1CCCCCC(=O)N(C)CCCCCCCCN(C)C(=O)CCCCCN(Cc2ccccc2OC)Cc2ccc(cc2)-c2ccc(cc2)C1`, the pKapp in experiment [1] was found to be 5.1. Besides, the IC50 on Acetylcholinesterase is 53.7 µM; in experiment [2] it was 525 nM.

As for `COc1ccccc1CN1CCCCCCN(C)CCCCCCCCN(C)CCCCCCN(Cc2ccccc2OC)Cc2ccc(cc2)C1`, the pKapp in experiment [1] is 6.43. This molecule showed a half-maximal inhibitory concentration (IC50) in experiment [2] of 3470 nM.

In experiment [1], `CN1CCCCCCCCN(C)CCCCCCNCc2ccc(cc2)-c2ccc(cc2)CNCCCCCC1` had a pKapp of less than 4. In experiment [2], this molecule showed an IC50 of 4270 nM.

`COc1ccccc1CN1CCCCCCCCN(Cc2ccccc2OC)C(=O)CCCCCNCc2ccc(cc2)CNCCCCCC1=O` came in with a pKapp in experiment [1] of 6.47. Also, the IC50 on Acetylcholinesterase was 1.41 µM; in experiment [2], 170 nM. Besides, the negative-log KB (pKB) in experiment [3] and in experiment [4] was less than 5 throughout.

What is called IC50 is the concentration at which inhibition is half-maximal. Usually pKB stands for the KB on a negative log10 scale, so that one unit is a factor of ten. High values mean a low KB, low ones a high KB.
